# Data from ChEMBL document CHEMBL1134485, “Diguanidino and "reversed" diamidino 2,5-diarylfurans as antimicrobial agents” (2001).
# Key:
# Candida albicans [1] = assay: In vitro minimum inhibitory concentration against Candida albicans.; format: functional
# [2] = system: Mycobacterium tuberculosis; assay: In vitro minimum inhibitory concentration required to inhibit Mycobacterium tuberculosis; format: functional
# Summary of the method: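 M. tuberculosis H37Rv grown in BACTEC 12B medium; fluorometric broth microdilution (Microplate Alamar Blue Assay). […] MIC = lowest concentration reducing relative fluorescence units by ≥90% relative to control culture. Testing done by TAACF.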
# Candida albicans [3] = assay: In vitro minimum fungicidal concentration against Candida albicans.; format: functional
# Summary of the method: (§1)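 Yeast MFC: after broth macrodilution (RPMI 1640/MOPS pH 7.0, 0.5 × 10³ to 2.5 × 10³ CFU/mL, 35 °C, 48 h or 72 h for C. neoformans, drug 100 to 0.09 µg/mL), 100 µL from tubes with complete inhibition plated on Sabouraud agar; lowest concentration yielding three or fewer colonies recorded.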
# Nucleic Acid [4] = system: Nucleic Acid
# Nucleic Acid [5] = system: Nucleic Acid; remark: listed apart in the source
# Aspergillus fumigatus [6] = assay: Antimicrobial activity against Aspergillus fumigatus (MIC); format: functional
# Rhizopus arrhizus [7] = assay: Minimum inhibitory concentration required to inhibit 80% inoculum of Rhizopus arrhizus 117.89; format: functional
# Summary of the method: (§2)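 Mould broth macrodilution, drug dilutions 100 to 0.09 µg/mL, in RPMI 1640 buffered at pH 7.0 with 0.165 M MOPS. Isolates are grown on Sabouraud dextrose agar at 30 °C for 4-14 days. Conidia are harvested in 0.85% NaCl/0.05% Tween 80, counted by hemocytometer, and diluted to 0.5 × 10³ to 2.5 × 10³ CFU/mL. Cultures incubated at 30 °C for 48-72 h until the control grows. MIC80 read visually against the growth control.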
# Aspergillus fumigatus [8] = assay: Minimum inhibitory concentration required to inhibit 80% inoculum of Aspergillus fumigatus 153.90; format: functional
# Candida albicans [9] = assay: Minimum fungicidal concentration against Candida albicans 159.95; format: functional; summary of the method: as §1
# Aspergillus fumigatus [10] = assay: Minimum fungicidal concentration against Aspergillus fumigatus 165.86; format: functional
# Summary of the method: (§3)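 Mould MFC: 100 µL aliquots from macrodilution tubes (RPMI 1640/MOPS pH 7.0, 0.5 × 10³ to 2.5 × 10³ CFU/mL conidial inoculum, 30 °C, 48-72 h, drug 100 to 0.09 µg/mL) showing complete growth inhibition plated on Sabouraud agar; MFC taken as lowest drug concentration giving three or fewer colonies.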
# Candida albicans [11] = assay: Minimum inhibitory concentration required to inhibit 100% inoculum of Candida albicans A39; format: functional
# Cryptococcus neoformans [12] = assay: Minimum inhibitory concentration required to inhibit 100% inoculum of Cryptococcus neoformans H99; format: functional
# Aspergillus fumigatus [13] = assay: Minimum fungicidal concentration against Aspergillus fumigatus 119.00; format: functional; summary of the method: as §3
# Aspergillus flavus [14] = assay: Minimum fungicidal concentration against Aspergillus flavus 141.88; format: functional; summary of the method: as §3
# Candida albicans [15] = assay: Minimum inhibitory concentration required to inhibit 80% inoculum of Candida albicans 126.97; format: functional
# Summary of the method: (§4)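 Broth macrodilution following NCCLS M27-T, drug dilutions 100 to 0.09 µg/mL, in RPMI 1640 with glutamine, no bicarbonate, buffered to pH 7.0 with 0.165 M MOPS. Inoculum grown at 35 °C, adjusted to 0.5 × 10³ to 2.5 × 10³ CFU/mL, incubated at 35 °C and read at 48 h. MIC80 is the lowest concentration giving […] visual turbidity relative to the growth-control tube.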
# Aspergillus fumigatus [16] = assay: Minimum inhibitory concentration required to inhibit 100% inoculum of Aspergillus fumigatus 153.90; format: functional
# Candida albicans [17] = assay: Minimum inhibitory concentration required to inhibit 100% inoculum of Candida albicans 159.95; format: functional
# Candida albicans [18] = assay: Minimum fungicidal concentration against Candida albicans A39; format: functional; summary of the method: as §1
# Aspergillus fumigatus [19] = assay: Minimum inhibitory concentration required to inhibit 80% inoculum of Aspergillus fumigatus 182.99; format: functional
# Candida albicans [20] = assay: Minimum fungicidal concentration against Candida albicans 116.98; format: functional; summary of the method: as §1
# Aspergillus flavus [21] = assay: Minimum inhibitory concentration required to inhibit 100% inoculum of Aspergillus flavus 107.96; format: functional
# Aspergillus flavus [22] = assay: Minimum inhibitory concentration required to inhibit 100% inoculum of Aspergillus flavus 194.99; format: functional
# Candida albicans [23] = assay: Minimum fungicidal concentration against Candida albicans 117.00; format: functional; summary of the method: as §1
# Aspergillus fumigatus [24] = assay: Minimum inhibitory concentration required to inhibit 80% inoculum of Aspergillus fumigatus 168.95; format: functional
# Candida albicans [25] = assay: Minimum inhibitory concentration required to inhibit 100% inoculum of Candida albicans 149.97; format: functional
# Aspergillus fumigatus [26] = assay: Minimum fungicidal concentration against Aspergillus fumigatus 182.99; format: functional; summary of the method: as §3
# Aspergillus fumigatus [27] = assay: Minimum fungicidal concentration against Aspergillus fumigatus 153.90; format: functional; summary of the method: as §3
# Aspergillus flavus [28] = assay: Minimum inhibitory concentration required to inhibit 80% inoculum of Aspergillus flavus 194.99; format: functional
# Cryptococcus neoformans [29] = assay: Minimum fungicidal concentration against Cryptococcus neoformans H99; format: functional; summary of the method: as §1
# Candida albicans [30] = assay: Minimum fungicidal concentration against Candida albicans 156.97; format: functional; summary of the method: as §1
# Aspergillus flavus [31] = assay: Minimum fungicidal concentration against Aspergillus flavus 194.99; format: functional; summary of the method: as §3
# Cryptococcus neoformans [32] = assay: Minimum inhibitory concentration required to inhibit 80% inoculum of Cryptococcus neoformans H99; format: functional
# Summary of the method: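 Broth macrodilution following NCCLS M27-T, drug dilutions 100 to 0.09 µg/mL, in RPMI 1640 with glutamine, no bicarbonate, MOPS 0.165 M, pH 7.0. Inoculum grown at 35 °C, 0.5 × 10³ to 2.5 × 10³ CFU/mL, incubated at 35 °C and interpreted at […]. MIC80 is the lowest concentration with turbidity […] of the growth control.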
# Aspergillus fumigatus [33] = assay: Minimum inhibitory concentration required to inhibit 100% inoculum of Aspergillus fumigatus 165.86; format: functional
# Candida albicans [34] = assay: Minimum inhibitory concentration required to inhibit 80% inoculum of Candida albicans 149.97; format: functional; summary of the method: as §4
# Aspergillus fumigatus [35] = assay: Minimum inhibitory concentration required to inhibit 80% inoculum of Aspergillus fumigatus 119.00; format: functional
# Candida albicans [36] = assay: Minimum inhibitory concentration required to inhibit 100% inoculum of Candida albicans 156.97; format: functional
# Aspergillus fumigatus [37] = assay: Minimum inhibitory concentration required to inhibit 80% inoculum of Aspergillus fumigatus 165.86; format: functional
# Candida albicans [38] = assay: Minimum inhibitory concentration required to inhibit 100% inoculum of Candida albicans 126.97; format: functional
# Candida albicans [39] = assay: Minimum fungicidal concentration against Candida albicans 149.97; format: functional; summary of the method: as §1
# Aspergillus flavus [40] = assay: Minimum inhibitory concentration required to inhibit 80% inoculum of Aspergillus flavus 107.96; format: functional
# Aspergillus fumigatus [41] = assay: Minimum fungicidal concentration against Aspergillus fumigatus 168.95; format: functional; summary of the method: as §3
# Candida albicans [42] = assay: Minimum inhibitory concentration required to inhibit 80% inoculum of Candida albicans A39; format: functional; summary of the method: as §4
# Fusarium solani [43] = assay: Minimum fungicidal concentration against Fusarium solani 152.89; format: functional; summary of the method: as §3
# Fusarium solani [44] = assay: Minimum inhibitory concentration required to inhibit 100% inoculum of Fusarium solani 152.89; format: functional
# Aspergillus flavus [45] = assay: Minimum fungicidal concentration against Aspergillus flavus 107.96; format: functional; summary of the method: as §3
# Candida albicans [46] = assay: Minimum fungicidal concentration against Candida albicans 126.97; format: functional; summary of the method: as §1
# Candida albicans [47] = assay: Minimum inhibitory concentration required to inhibit 80% inoculum of Candida albicans 116.98; format: functional; summary of the method: as §4
# Fusarium solani [48] = assay: Minimum inhibitory concentration required to inhibit 80% inoculum of Fusarium solani 152.89; format: functional; summary of the method: as §2
# Candida albicans [49] = assay: Minimum inhibitory concentration required to inhibit 80% inoculum of Candida albicans 117.00; format: functional; summary of the method: as §4
# Aspergillus fumigatus [50] = assay: In vitro minimum fungicidal concentration required to inhibit Aspergillus fumigatus(MFC); format: functional; summary of the method: as §3
# Aspergillus flavus [51] = assay: Minimum inhibitory concentration required to inhibit 100% inoculum of Aspergillus flavus 141.88; format: functional
# Candida albicans [52] = assay: Minimum inhibitory concentration required to inhibit 100% inoculum of Candida albicans 117.00; format: functional
# Candida albicans [53] = assay: Minimum inhibitory concentration required to inhibit 100% inoculum of Candida albicans 116.98; format: functional
# Aspergillus fumigatus [54] = assay: Minimum inhibitory concentration required to inhibit 100% inoculum of Aspergillus fumigatus 168.95; format: functional
# Rhizopus arrhizus [55] = assay: Minimum fungicidal concentration against Rhizopus arrhizus 117.89; format: functional; summary of the method: as §3
# Aspergillus flavus [56] = assay: Minimum inhibitory concentration required to inhibit 80% inoculum of Aspergillus flavus 141.88; format: functional
# Candida albicans [57] = assay: Minimum inhibitory concentration required to inhibit 80% inoculum of Candida albicans 156.97; format: functional; summary of the method: as §4
# Aspergillus fumigatus [58] = assay: Minimum inhibitory concentration required to inhibit 100% inoculum of Aspergillus fumigatus 119.00; format: functional
# Aspergillus fumigatus [59] = assay: Minimum inhibitory concentration required to inhibit 100% inoculum of Aspergillus fumigatus 182.99; format: functional
# Rhizopus arrhizus [60] = assay: Minimum inhibitory concentration required to inhibit 100% inoculum of Rhizopus arrhizus 117.89; format: functional
# Candida albicans [61] = assay: Minimum inhibitory concentration required to inhibit 80% inoculum of Candida albicans 159.95; format: functional; summary of the method: as §4
structure (smiles),measurement,setting,value
N=C(Nc1ccc(-c2ccc(-c3ccc(NC(=N)c4ccccn4)cc3Cl)o2)c(Cl)c1)c1ccccn1,MIC,Candida albicans [1],100 µg/mL
same,MIC,[2],8 µg/mL
same,MFC,Candida albicans [3],> 100 µg/mL
same,ΔTm,Nucleic Acid [4],5.2
same,ΔTm,Nucleic Acid [5],0
same,MIC,Aspergillus fumigatus [6],> 100 µg/mL
Cc1ccc(C(=N)Nc2ccc(-c3ccc(-c4ccc(NC(=N)c5ccc(C)cn5)cc4C)o3)c(C)c2)nc1,MIC,Candida albicans [1],≤ 1 µg/mL
same,MIC,Rhizopus arrhizus [7],0.78 µg/mL
same,MIC,Aspergillus fumigatus [8],3.12 µg/mL
same,MFC,Candida albicans [9],3.12 µg/mL
same,MFC,Aspergillus fumigatus [10],> 100 µg/mL
same,MIC,Candida albicans [11],1.56 µg/mL
same,MIC,Cryptococcus neoformans [12],1.56 µg/mL
same,MFC,Aspergillus fumigatus [13],> 100 µg/mL
same,MFC,Aspergillus flavus [14],> 100 µg/mL
same,MIC,Candida albicans [15],1.56 µg/mL
same,MIC,Aspergillus fumigatus [16],50 µg/mL
same,MIC,[2],2 µg/mL
same,MIC,Candida albicans [17],1.58 µg/mL
same,MFC,Candida albicans [18],25 µg/mL
same,MIC,Aspergillus fumigatus [19],3.12 µg/mL
same,MFC,Candida albicans [20],> 100 µg/mL
same,MIC,Aspergillus flavus [21],50 µg/mL
same,MIC,Aspergillus flavus [22],6.25 µg/mL
same,MFC,Candida albicans [23],25 µg/mL
same,MIC,Aspergillus fumigatus [24],10 µg/mL
same,MIC,Candida albicans [25],1.56 µg/mL
same,MFC,Aspergillus fumigatus [26],> 100 µg/mL
same,MFC,Aspergillus fumigatus [27],> 100 µg/mL
same,MFC,Candida albicans [3],10 µg/mL
same,MIC,Aspergillus flavus [28],3.12 µg/mL
same,MFC,Cryptococcus neoformans [29],> 100 µg/mL
same,MFC,Candida albicans [30],> 100 µg/mL
same,MFC,Aspergillus flavus [31],> 100 µg/mL
same,MIC,Cryptococcus neoformans [32],1.56 µg/mL
same,MIC,Aspergillus fumigatus [33],50 µg/mL
same,MIC,Candida albicans [34],0.78 µg/mL
same,MIC,Aspergillus fumigatus [35],3.12 µg/mL
same,MIC,Candida albicans [36],3.15 µg/mL
same,MIC,Aspergillus fumigatus [37],50 µg/mL
same,MIC,Candida albicans [38],3.12 µg/mL
same,ΔTm,Nucleic Acid [4],24.3
same,MFC,Candida albicans [39],6.25 µg/mL
same,MIC,Aspergillus flavus [40],3.12 µg/mL
same,MFC,Aspergillus fumigatus [41],> 100 µg/mL
same,MIC,Candida albicans [42],1.56 µg/mL
same,MFC,Fusarium solani [43],50 µg/mL
same,ΔTm,Nucleic Acid [5],10.8
same,MIC,Fusarium solani [44],50 µg/mL
same,MFC,Aspergillus flavus [45],> 100 µg/mL
same,MFC,Candida albicans [46],3.12 µg/mL
same,MIC,Candida albicans [47],1.56 µg/mL
same,MIC,Aspergillus fumigatus [6],10 µg/mL
same,MIC,Fusarium solani [48],3.12 µg/mL
same,MIC,Candida albicans [49],0.78 µg/mL
same,MFC,Aspergillus fumigatus [50],> 100 µg/mL
same,MIC,Aspergillus flavus [51],50 µg/mL
same,MIC,Candida albicans [52],3.12 µg/mL
same,MIC,Candida albicans [53],1.56 µg/mL
same,MIC,Aspergillus fumigatus [54],50 µg/mL
same,MFC,Rhizopus arrhizus [55],1.56 µg/mL
same,MIC,Aspergillus flavus [56],3.12 µg/mL
same,MIC,Candida albicans [57],1.56 µg/mL
same,MIC,Aspergillus fumigatus [58],50 µg/mL
same,MIC,Aspergillus fumigatus [59],50 µg/mL
same,MIC,Rhizopus arrhizus [60],1.56 µg/mL
same,MIC,Candida albicans [61],0.79 µg/mL
